Experiments:
[1] = system: Simian immunodeficiency virus; test: Antiviral activity against SIV in human CEM cells assessed as inhibition of virus-induced cytopathogenicity; type: functional, organism-based, CCRF-CEM; conditions: ccrf-cem
In short: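 SIV syncytium assay in CEM174 cells (2 × 10⁵ cells/ml) infected with 100 TCID₅₀ SIV per well alongside serial compound dilutions. Cultures were kept 5 days at 37 °C in humidified 5% CO₂, then giant-cell formation was scored microscopically. EC₅₀ is the concentration protecting cells from SIV cytopathogenicity by 50%.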

[2] = system: Simian immunodeficiency virus; test: Antiviral activity against SIV in human CEM cells assessed as inhibition of virus-induced cytopathogenicity at 10 uM; type: functional, CCRF-CEM; set-up: scale not given: the % may be the effect or the level left

EC50 [1]: Not Active
SMILES: C/C=C/C[C@@H](C)[C@@H](O)[C@H]1C(=O)N[C@@H](CC)C(=O)N(C)CC(=O)N(C)[C@@H](CC(C)C)C(=O)N[C@@H](C(C)C)C(=O)N(C)[C@@H](CC(C)C)C(=O)N[C@@H](C)C(=O)N[C@H](C)C(=O)N(C)[C@@H](CC(C)C)C(=O)N(C)[C@@H](CC(C)C)C(=O)N(C)[C@@H](C(C)C)C(=O)N1C [CYCLOSPORINE]
Activity [2]: <10%
